# Source: ChEMBL document CHEMBL4400568, “The design of 1,4-naphthoquinone derivatives and mechanisms underlying apoptosis induction through ROS-dependent MAPK/Akt/STAT3 pathways in human lung cancer cells” (Bioorg Med Chem, 2019)
# pIC50: −log10 of the molar value. Calls of active or inactive are those of the source. The rule behind the calls is not given here.
# Legend:
# A549 [1] = experiment: Modulation of ERK in human A549 cells assessed as increase in cleaved caspase-3 measured after 24 hrs in presence of ERK inhibitor-FR180204 by Western blot analysis; assay type: cell-based
# Method in brief: (§1)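 A549 cells pre-incubated for 30 min with 12.1 μM kinase inhibitor: SB203580 (p38), SP600125 (JNK), FR180204 (ERK) or LY10249 (Akt). Compound treatment followed for 24 h. Lysates (30 μg protein) analysed by 12% SDS-PAGE and nitrocellulose immunoblot with HRP detection. Three independent experiments, mean ± SD.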
# [2] = target: T1, MAP kinase p38 (Homo sapiens) (UniProt O15264+Q15759+Q16539+P53778); experiment: Activation of p38 phosphorylation in human A549 cells at 3 uM after 24 hrs in presence of NAC by Western blot analysis; assay type: cell-based
# Method in brief: (§2)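 A549 cells exposed to 3 μM for 3, 6, 12 or 24 h; where NAC is used, 10 mM NAC is added 30 min before 24 h treatment. Lysate protein (30 μg) is run on 12% SDS-PAGE, blotted to nitrocellulose, blocked in 5% milk, primary antibody overnight at 4°C, then HRP anti-IgG. β-actin loading control; densitometry; three independent experiments, mean ± SD.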
# [3] = target: RAC-alpha serine/threonine-protein kinase (Homo sapiens) (UniProt P31749); experiment: Inhibition of AKT phosphorylation in human A549 cells at 3 uM by Western blot analysis; assay type: cell-based; settings: TDE = time-dependent effect
# Method in brief: (§3)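 A549 cells exposed to 3 μM for 3, 6, 12 or 24 h. Lysate protein (30 μg) run on 12% SDS-PAGE and blotted to nitrocellulose. Membranes blocked in 5% skim milk, primary antibodies at 4°C overnight, then HRP anti-IgG secondary for 1 h at room temperature. β-actin was the internal control. Bands quantified by densitometry; three independent experiments, mean ± SD.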
# A549 [4] = experiment: Induction of ROS generation in human A549 cells assessed as intracellular ROS level at 3 uM after 3 hrs by DCFH-DA staining-based flow cytometric analysis (reference value: 51.8%); assay type: functional
# Method in brief: (§4)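 A549 cells loaded with DCFH-DA (10 μM per legend) for 30 min, then exposed to 3 μM at 37°C for 3, 6, 12 or 24 h. After two PBS washes, intracellular fluorescence is quantified by flow cytometry. Three independent experiments, mean ± SD.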
# A549 [5] = experiment: Cell cycle arrest in human A549 cells assessed as increase in p21 levels at 3 uM by Western blot analysis; assay type: functional, cell-based; settings: TDE = time-dependent effect; method in brief: as §2
# A549 [6] = experiment: Induction of ROS generation in human A549 cells assessed as intracellular ROS level at 3 uM after 6 hrs by DCFH-DA staining-based flow cytometric analysis (reference value: 51.8%); assay type: functional; method in brief: as §4
# A549 [7] = experiment: Cell cycle arrest in human A549 cells assessed as accumulation of cells at S phase at 3 uM after 3 hrs by propidium iodide staining-based flow cytometric analysis (reference value: 13.85%); assay type: functional
# A549 [8] = experiment: Inhibition of ERK in human A549 cells assessed as decrease in STAT3 phosphorylation at 3 uM after 3 to 24 hrs by Western blot analysis; assay type: cell-based; method in brief: as §3
# A549 [9] = experiment: Cell cycle arrest in human A549 cells assessed as accumulation of cells at G1 phase at 3 uM after 12 hrs by propidium iodide staining-based flow cytometric analysis (reference value: 57.65%); assay type: functional
# A549 [10] = experiment: Induction of apoptosis in human A549 cells assessed as late apoptotic cells at 3 uM after 6 hrs by Annexin V-FITC/propidium iodide staining-based flow cytometric analysis (reference value: 4.52%); assay type: functional
# A549 [11] = experiment: Induction of apoptosis in human A549 cells assessed as cell shrinkage at 3 uM by Annexin V-FITC/propidium iodide staining-based flow cytometric analysis; assay type: functional; settings: TDE = time-dependent effect
# [12] = Cytotoxicity against human QSG7701 cells assessed as reduction in cell viability after 24 hrs by MTT assay; assay type: cell-based
# Method in brief: (§5)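 Log-phase cells seeded at 1 × 10⁴ per well. Lung cancer lines (A549, NCI-H23, NCI-H460) and normal lines (IMR-90, QSG-7701, HEK-293A) each exposed to 1, 3, 10, 30 and 100 μM for 24 h. MTT (5 mg/mL stock) added for 2 h at 37°C, formazan dissolved in DMSO, absorbance read at 490 nm. Three independent experiments, mean ± SD.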
# A549 [13] = experiment: Inhibition of ERK phosphorylation in human A549 cells at 3 uM after 3 to 24 hrs by Western blot analysis; assay type: cell-based; method in brief: as §3
# A549 [14] = experiment: Induction of ROS generation in human A549 cells at 3 uM by DCFH-DA staining-based flow cytometric analysis; assay type: functional, cell-based; settings: TDE = time-dependent effect; method in brief: as §4
# A549 [15] = experiment: Cell cycle arrest in human A549 cells assessed as accumulation of cells at G2 phase at 3 uM after 12 hrs by propidium iodide staining-based flow cytometric analysis (reference value: 24.02%); assay type: functional
# A549 [16] = experiment: Cell cycle arrest in human A549 cells assessed as accumulation of cells at G1 phase at 3 uM after 6 hrs by propidium iodide staining-based flow cytometric analysis (reference value: 57.65%); assay type: functional
# A549 [17] = experiment: Cell cycle arrest in human A549 cells assessed as accumulation of cells at S phase at 3 uM after 6 hrs by propidium iodide staining-based flow cytometric analysis (reference value: 13.85%); assay type: functional
# A549 [18] = experiment: Induction of apoptosis in human A549 cells assessed as early apoptotic cells at 3 uM after 3 hrs by Annexin V-FITC/propidium iodide staining-based flow cytometric analysis (reference value: 2.73%); assay type: functional
# A549 [19] = experiment: Cell cycle arrest in human A549 cells assessed as accumulation of cells at G2 phase at 3 uM after 24 hrs by propidium iodide staining-based flow cytometric analysis (reference value: 24.02%); assay type: functional
# A549 [20] = experiment: Cytotoxicity against human A549 cells assessed as reduction in cell viability after 24 hrs by MTT assay; assay type: functional, cell-based; settings: A549, 24 h; method in brief: as §5
# A549 [21] = experiment: Cell cycle arrest in human A549 cells assessed as increase in p27 levels at 3 uM by Western blot analysis; assay type: functional, cell-based; settings: TDE = time-dependent effect; method in brief: as §2
# [22] = target: RAC-alpha serine/threonine-protein kinase (Homo sapiens) (UniProt P31749); experiment: Inhibition of AKT phosphorylation in human A549 cells at 3 uM measured after 24 hrs in presence of NAC by Western blot analysis; assay type: cell-based
# Method in brief: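 A549 cells pretreated with 10 mM NAC for 30 min, then exposed to compound for 24 h. Lysate protein (30 μg) resolved on 12% SDS-PAGE and transferred to nitrocellulose. Probed with primary antibodies overnight at 4°C, then HRP secondary. Band densities from three independent experiments, mean ± SD.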
# A549 [23] = experiment: Induction of apoptosis in human A549 cells assessed as increase in cleaved caspase-3 expression at 3 uM by Western blot analysis; assay type: functional, cell-based; settings: TDE = time-dependent effect; method in brief: as §2
# [24] = target: T1, MAP kinase p38 (Homo sapiens); experiment: Modulation of p38 MAPK in human A549 cells assessed as reduction in STAT3 phosphorylation measured after 24 hrs in presence of p38 inhibitor SB203580 by Western blot analysis; assay type: cell-based; method in brief: as §1
# A549 [25] = experiment: Cell cycle arrest in human A549 cells assessed as accumulation of cells at S phase at 3 uM after 24 hrs by propidium iodide staining-based flow cytometric analysis (reference value: 13.85%); assay type: functional
# NCI-H460 = experiment: Cytotoxicity against human NCI-H460 cells assessed as reduction in cell viability after 24 hrs by MTT assay; assay type: functional, cell-based; method in brief: as §5
# Chain of RAC-alpha serine/threonine-protein kinase (Homo sapiens) (P31749 whole entry): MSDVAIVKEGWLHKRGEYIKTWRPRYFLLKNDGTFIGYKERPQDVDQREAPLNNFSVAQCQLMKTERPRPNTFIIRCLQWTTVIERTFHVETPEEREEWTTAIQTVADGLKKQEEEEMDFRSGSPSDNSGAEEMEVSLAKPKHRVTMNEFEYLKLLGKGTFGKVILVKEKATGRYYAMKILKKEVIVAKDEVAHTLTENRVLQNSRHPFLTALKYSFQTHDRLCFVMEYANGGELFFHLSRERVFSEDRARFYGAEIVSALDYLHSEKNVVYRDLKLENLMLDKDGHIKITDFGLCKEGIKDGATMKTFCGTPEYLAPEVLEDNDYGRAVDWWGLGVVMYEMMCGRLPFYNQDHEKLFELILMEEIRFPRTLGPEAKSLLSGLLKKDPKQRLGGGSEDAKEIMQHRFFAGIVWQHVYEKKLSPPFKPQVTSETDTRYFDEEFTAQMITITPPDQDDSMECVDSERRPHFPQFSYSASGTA
SMILES,Activity (A549 [1]),Activity [2],inhibition [3],Activity (A549 [4]),Activity (A549 [5]),Activity (A549 [6]),Activity (A549 [7]),inhibition (A549 [8]),Activity (A549 [9]),Activity (A549 [10]),Activity (A549 [11]),Activity [12],inhibition (A549 [13]),Activity (A549 [14]),Activity (A549 [15]),Activity (A549 [16]),Activity (A549 [17]),Activity (A549 [18]),Activity (A549 [19]),pIC50 (A549 [20]),further results
CCCCCCCCCS(=O)(=O)C12OC1C(=O)c1c(OC)ccc(OC)c1C2=O (configuration not stated),Active,inactive,Tde,52.52%,Tde,59.58%,9.45%,Active,68.84%,6.43%,Tde,Non-Toxic,Active,Tde,20.99%,65.95%,8.44%,8.15%,19.84%,5.12,Activity (A549 [21]): Tde; inhibition [22]: inactive; Activity (A549 [23]): Tde; Activity [24]: inactive; Activity (A549 [25]): 6.03%; Activity (NCI-H460): Active
CCCS(=O)(=O)C12OC1C(=O)c1c(OC)ccc(OC)c1C2=O (configuration not stated),Active,inactive,Tde,57.9%,Tde,60.04%,11.61%,Active,69%,7.11%,Tde,Non-Toxic,Active,Tde,17.49%,66.13%,10.31%,13.29%,17.13%,5.59,Activity (A549 [21]): Tde; inhibition [22]: inactive; Activity (A549 [23]): Tde; Activity [24]: inactive; Activity (A549 [25]): 7.41%; Activity (NCI-H460): Active
